NPY-Y1 PAM-ag: NPY-Y1 receptor potentiators or agonists, primary screen, cell-based; Neuropeptide Y receptor type 1 (Homo sapiens), P25929; NPY-Y1 expressing cells, potentiator/agonist activation; activation, % at 3.6 µM; 220,000 tested, 0.37% active; AID 1304, 2008; in the data active = activation above about 33%, passing the limit was not always enough;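 note: cells stimulated with NPY at EC10 then isoproterenol at EC100; 0% = low agonist plus stimulus and 100% = saturating agonist plus stimulus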
Target sequence (P25929 whole entry, looked up): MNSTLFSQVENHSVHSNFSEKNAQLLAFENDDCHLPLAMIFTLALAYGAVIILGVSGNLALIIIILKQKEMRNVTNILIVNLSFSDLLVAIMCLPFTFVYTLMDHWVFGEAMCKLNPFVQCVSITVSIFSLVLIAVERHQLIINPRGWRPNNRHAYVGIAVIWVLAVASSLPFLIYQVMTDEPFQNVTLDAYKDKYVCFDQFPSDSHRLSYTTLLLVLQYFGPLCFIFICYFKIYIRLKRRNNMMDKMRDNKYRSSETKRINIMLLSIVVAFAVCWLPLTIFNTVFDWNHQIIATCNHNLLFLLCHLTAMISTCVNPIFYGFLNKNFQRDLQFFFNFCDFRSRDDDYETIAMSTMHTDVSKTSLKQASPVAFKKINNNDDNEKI
NPY-Y2 PAM-ag: NPY-Y2 potentiators or agonists, primary screen, cell-based; 220,000 tested, 0.45% active; AID 1359, 2008; cells expressing NPY-Y2, potentiator/agonist read-out; Neuropeptide Y receptor type 2 (Homo sapiens), P49146; activation, % at 3.6 µM; in the data active = activation above about 27%;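 note: cells stimulated with NPY near EC25 plus isoproterenol at EC100; 0% = vehicle plus submaximal agonist and 100% = vehicle plus saturating agonist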
NPY Y2 blocker: NPY-Y2 receptor antagonists, primary screen, cell-based | Neuropeptide Y receptor type 2 (Homo sapiens), P49146 | NPY-Y2 expressing cells, antagonist mode | inhibition, % at 2.7 µM | 140,000 tested, 0.99% active; in the data active = inhibition above about 17%;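 note: 0% = vehicle with agonist challenge and 100% = reference antagonist with challenge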
NPY-Y1 antag: NPY-Y1 receptor antagonists, primary screen, cell-based. 200,000 tested, 1% active. inhibition, % at 3.6 µM. Neuropeptide Y receptor type 1 (Homo sapiens), P25929. HEK293-CNG Y1 cells, membrane potential fluorescence; NPY at EC95, then isoproterenol;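 active = inhibition above the campaign mean inhibition of all tested compounds plus 3 SD, cut at about 20% in these data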;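 note: 0% = DMSO wells given NPY plus isoproterenol and 100% = isoproterenol alone without NPY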
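Test system: HEK293 cells co-expressing NPY Y1 receptor and cyclic-nucleotide gated channel; Also added: NPY (25 nM), isoproterenol (1 µM), Ro 20-1724 (25 µM); Compound dosing: one concentration, 3.6 µM, in 0.4% DMSO; Timing: dye 3 h, compound 60 min room temperature, stimulation 45 min; Technique: Membrane-potential fluorescent dye readout.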
NPY-Y1 antag ct: NPY-Y1 receptor antagonists, selectivity check, counter-screen for NPY-Y2 antagonist project, cell-based; shares compounds with NPY Y2 blocker; cell-based NPY-Y1 antagonism counterscreen; inhibition, % at 3.6 µM; 710 tested, 19% active; in the data active = inhibition above about 20%;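 note: cells challenged with NPY then isoproterenol with cAMP sensed through a CNG channel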
NPY2 antag conf: NPY-Y2 receptor antagonists, retest of hits, confirmation, HEK293-CNG cells, membrane potential fluorescence, triplicate; 710 tested, 32% active; HEK293 NPY-Y2 CNG channel; shares compounds with NPY Y2 blocker; inhibition, % at 2.8 µM;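 active = mean inhibition of triplicate wells above the hit cutoff set in the primary screen, cut at about 17% in these data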;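 note: 0% = DMSO with NPY challenge and 100% = BIIE0246 high control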
The depositor's hits bear a star; . = no result given; ! = not active in a repeat. Shown are actives, neighbours in structure and some others; about 1.8% of the full set was active somewhere.

SMILES	NPY-Y1 PAM-ag	NPY-Y2 PAM-ag	NPY Y2 blocker	NPY-Y1 antag	NPY-Y1 antag ct	NPY2 antag conf
CCCCOc1ccc(C2=NNC(=O)CC2)cc1	-40	-10	22*	9	19	39*
COC(=O)c1ccc(C(=O)OC)c(-n2c(=O)c3ccccc3c3ccccc3c2=O)c1	23	11	19*	0	8	16
C/C(=C\C(=O)c1ccc(Br)cc1)NCc1ccc(C)cc1	3	-4	21*	11	8	10
CCOc1ccc(C(CC(=O)O)NC(=O)c2sc3ccccc3c2Cl)cc1 (configuration not stated)	-43	-23	19*	18	22*	28*
COc1ccc(CC(=O)N2CCN(C(=O)Cc3ccc(OC)cc3)CC2)cc1	5	20	3	3	.	.
O=C(O)CCC(=O)N1CCc2cc(S(=O)(=O)NC3CCCC3)ccc21	1	13	0	-2	.	.
CN(C)CCCn1c(SCC(=O)N2c3ccccc3Sc3ccccc32)nc2ccccc2c1=O	-71	-21	39*	15	43*	77*
COc1ccc(C2=C(CN(C)C)C(c3ccccc3)c3ccccc3O2)cc1 (configuration not stated)	-17	-21	18*!	23*!	25*	34*
Nc1ccc2c(c1)C(=O)C(=O)c1ccccc1-2	-9	-3	48*	9	17	35*
Cc1ccc(/C=C/C(=O)N2CCN(c3cccc(C(F)(F)F)c3)CC2)cc1	3	-14	21*	10	21*	14
Cc1cc(C)c(NC(=S)N(CCc2ccncc2)C(C)C)c(C)c1	-13	-12	.	-1	.	.
CC(C)CCNC(=O)c1cc(-c2ccco2)nc2ccccc12	-149	-112	33*	19	40*	40*
CCCC[C@@H]1C[C@H]1[C@@H](NC(=O)c1cccs1)c1ccc(Cl)cc1	-46	1	18*	2	13	17
CC12CC3CC(C)(C1)CC(CN1CCOCC1)(C3)C2	11	-4	7	-6	.	.
Cc1ccccc1/C=C/c1nc2ccccc2c(=O)n1CCc1ccccc1	-10	5	23*	2	18	29*
CC1CC(C)(C)NC(=S)N1CCC(=O)N1CCc2ccccc2C1 (configuration not stated)	9	-2	.	-7	.	.
O=C(CSc1nnc(SCc2ccccc2)s1)N/N=C/c1c(Cl)cccc1Cl	-20	-12	26*	2	13	16
Cc1cc(OCC(=O)O/N=C(\N)c2ccccc2)ccc1Cl	-10	-4	19*	10	7	10
Cc1ccc(OCCNC(=O)/C=C/c2ccc([N+](=O)[O-])cc2)cc1C	-28	-8	18*	17	11	15
CCc1nc2ccccc2c(C(=O)NCc2ccccc2)c1C	-16	-16	.	-1	.	.
COc1ccccc1CNc1ncnc2c1nnn2Cc1ccccc1	19	11	12	11	.	.
CCOc1ccccc1CNCCNCC(C)O (configuration not stated)	-2	-8	.	4	.	.
Cc1cccc(N(C(=O)c2nsc(Cl)c2Cl)C(C(=O)NC2CCCC2)c2ccc(O)cc2)c1 (configuration not stated)	-16	7	3	-1	.	.
Cc1ccc(C(=O)c2cc([N+](=O)[O-])ccc2N2CCOCC2)cc1C	-3	-3	3	7	.	.
COc1ccc(-c2cc(=Nc3ccc(C)cc3)c3ccccc3o2)cc1	21	14	7	10	.	.
CC(=O)c1cnn(-c2ccccc2)c1C	6	3	.	0	.	.
CCOC(=O)C(C(C)=O)C(c1ccc(OCCC(C)C)cc1)C(C(C)=O)C(=O)OCC (configuration not stated)	-22	-3	22*	18	13	7
Nn1c(CSc2nc3ccccc3o2)nnc1CSc1nc2ccccc2o1	-65	-39	17*	17	13	15

Screens as filed in PubChem.
